Laboratory results as given in the array DNA melting data of Ke et al. (doi:10.1101/2024.01.08.574731).

Tests used:
[1] = folding enthalpy; higher = less favourable; fluorescence melt of hairpins on a sequencing array, two-state fit; conditions: sodium 0.088 M
Summary of the method: (§1)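 To match UV melts, fitted temperatures were raised by 9.35 °C. These fits were bootstrapped two-state models that gave melting temperature and folding enthalpy, combined by inverse variance over four replicates. The input was normalised Cy3 fluorescence of library hairpins with annealed Cy3 and quencher oligos on a sequenced MiSeq flow cell, imaged in 50 mM Na-HEPES pH 8.0, 25 mM NaCl in 2.5 °C steps up to 60 °C.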

[2] = melting temperature; fluorescence melt of hairpins on a sequencing array, two-state fit, raised by 9.35 °C to match UV melts; conditions: sodium 0.088 M
Summary of the method: as §1

Sequence | folding enthalpy [1] | Tm [2]
GGTCCCCGAAAGGGCACC (((.(((....))).))) | -19.3 kcal/mol | 49 °C
GGTCCCGAAAGGGCAACC ((((((....)))..))) | -12.4 kcal/mol | 38.4 °C
GGTCCCGAAAGGGCCACC ((((((....)))..))) | -11.7 kcal/mol | 55 °C
GGTCCCGAAAGGGTACC ((((((....))).))) | -23.4 kcal/mol | 55.5 °C
GGTCCCGGAAACGGGATC (.(((((....))))).) | -24.2 kcal/mol | 57.1 °C
GGTCCCTCGAAAGAGACC (((..(((....)))))) | -17.1 kcal/mol | 34.8 °C
GGTCCGCGAAAGCGCACC (((.(((....))).))) | -20.9 kcal/mol | 48.3 °C
GGTCCGGGAAACCGAACC (((.(((....))).))) | -29.1 kcal/mol | 46.8 °C
GGTCCGGGAAACTGGGCC ((.((.(....).)).)) | -35.4 kcal/mol | 51.7 °C
GGTCCTGGAAACAGGACC (((((((....))))))) | -30.9 kcal/mol | 69.3 °C
GGTCCTGGAAACAGGGTC (..((((....))))..) | -16.1 kcal/mol | 37.8 °C
GGTCGAGGAAACTTGACC ((((.((....)).)))) | -32 kcal/mol | 51.9 °C
GGTCGCCGAAAGGCACC (((.(((....)))))) | -12.6 kcal/mol | 55.3 °C
GGTCGCGAAAGCGAGACC ((((((....)))..))) | -13.5 kcal/mol | 51.6 °C
GGTCGCGAAAGCGCTACC ((((((....)))..))) | -13 kcal/mol | 36.7 °C
GGTCGCGAAAGCGTAACC ((((((....)))..))) | -15 kcal/mol | 47.2 °C
GGTCGCGAAAGCGTCACC ((((((....)))..))) | -13.3 kcal/mol | 40.1 °C
GGTCGCGAAAGCGTGACC ((((((....)))..))) | -18.2 kcal/mol | 53.1 °C
GGTCGCGGAAACGCAACC (((.(((....))).))) | -33.1 kcal/mol | 51.6 °C
GGTCGCGGAAACGTGACC ((((.((....)).)))) | -51.2 kcal/mol | 63.5 °C
GGTCGGACGAAAGTCACC (((..(((....)))))) | -12.7 kcal/mol | 30.6 °C
GGTCGGGGAAACCCGGCC ((.((((....)))).)) | -42.7 kcal/mol | 66.2 °C
GGTCTCGAAAGAGCACC ((((((....))).))) | -22.8 kcal/mol | 46.5 °C

Sequence | folding enthalpy [1] | Tm [2]
GGTCTCGAAAGAGCTACC ((((((....)))..))) | -13.9 kcal/mol | 36 °C
GGTCTCGGAAACAAGACC (((((.(....).))))) | -31.8 kcal/mol | 41.9 °C
GGTCTGGGAAACTAGACC (((((.(....).))))) | -41.5 kcal/mol | 50.6 °C
GGTCTGGGAAACTAGGCC ((.((.(....).)).)) | -33.4 kcal/mol | 41.2 °C
GGTCTTCGAAAGAACACC (((.(((....))).))) | -26.6 kcal/mol | 32.6 °C
GGTCTTCGAAAGAATACC (((.(((....))).))) | -32.9 kcal/mol | 39.1 °C
GGTCTTGAAAAAGACC ((((((....)))))) | -40.4 kcal/mol | 57.2 °C
GGTCTTGGAAACAAAACC (((.(((....))).))) | -14.5 kcal/mol | 29.6 °C
GGTCTTGGAAACAGGACC ((((.((....)).)))) | -36.3 kcal/mol | 49.2 °C
GGTCTTGGAAACGAGATC (.(((.(....).))).) | -17.8 kcal/mol | 30.7 °C
GGTGAACGAAAGTTTACC (((.(((....))).))) | -45.2 kcal/mol | 51.8 °C
GGTGAAGCGAAAGCTACC (((..(((....)))))) | -17.1 kcal/mol | 40.5 °C
GGTGAAGGAAACTTTACC (((.(((....))).))) | -31.6 kcal/mol | 39 °C
GGTGACCGAAAGGTAACC (((.(((....))).))) | -41.1 kcal/mol | 57.1 °C
GGTGACGAAAGTCCAACC ((((((....)))..))) | -18.2 kcal/mol | 37.7 °C
GGTGACGAAAGTCGAACC ((((((....)))..))) | -17.6 kcal/mol | 41.9 °C
GGTGACGAAAGTCTGACC ((((((....)))..))) | -15.6 kcal/mol | 39.7 °C
GGTGACGCGAAAGCGACC (((..(((....)))))) | -12.1 kcal/mol | 40.4 °C
GGTGACGGAAACGTCATC (.(((((....))))).) | -38.2 kcal/mol | 54.1 °C
GGTGAGCGAAAGCTGACC (((.(((....))).))) | -37.8 kcal/mol | 55 °C
GGTGAGGGAAACCCCACC ((((.((....)).)))) | -39.2 kcal/mol | 50.5 °C
GGTGATCGAAAGATACC (((.(((....)))))) | -25.2 kcal/mol | 37.5 °C
GGTGATGAAAATCACC ((((((....)))))) | -32.1 kcal/mol | 62.5 °C

Sequence | folding enthalpy [1] | Tm [2]
GGTGATGGAAACGTCATC (.(((.(....).))).) | -26.4 kcal/mol | 34.7 °C
GGTGCAGGAAACTGCATC (.(((((....))))).) | -22.4 kcal/mol | 53 °C
GGTGCCACGAAAGTGACC (((..(((....)))))) | -15.5 kcal/mol | 35.5 °C
GGTGCCCCGAAAGGGACC (((..(((....)))))) | -16.2 kcal/mol | 47.9 °C
GGTGCCGGAAACGGTACC (((.(((....))).))) | -35.8 kcal/mol | 64.1 °C
GGTGCCTCGAAAGAGACC (((..(((....)))))) | -15 kcal/mol | 30.8 °C
GGTGCGGGAAACCGCATC (.(((((....))))).) | -15.7 kcal/mol | 60.4 °C
GGTGCTCGAAAGAGTACC (((.(((....))).))) | -45.9 kcal/mol | 60 °C
GGTGCTGGAAACAGTACC (((.(((....))).))) | -43.3 kcal/mol | 53.5 °C
GGTGGAACGAAAGTTACC (((..(((....)))))) | -17.3 kcal/mol | 36.5 °C
GGTGGAGGAAACTCCACC (((((((....))))))) | -38.6 kcal/mol | 67.5 °C
GGTGGAGGAAACTCTACC (((.(((....))).))) | -35.8 kcal/mol | 48 °C
GGTGGCCGAAAGGCTACC (((.(((....))).))) | -29.6 kcal/mol | 67.3 °C
GGTGGCGAAAGCCAAACC ((((((....)))..))) | -14.2 kcal/mol | 47.2 °C
GGTGGCGAAAGCCAACC ((((((....))).))) | -16.9 kcal/mol | 64.5 °C
GGTGGCGAAAGCCAGACC ((((((....)))..))) | -12.6 kcal/mol | 46.9 °C
GGTGGCGAAAGCCATACC ((((((....)))..))) | -12 kcal/mol | 45.6 °C
GGTGGCGAAAGCCTACC ((((((....))).))) | -17.1 kcal/mol | 56.2 °C
GGTGGGGGAAACCCTACC (((.(((....))).))) | -27.1 kcal/mol | 52.7 °C
GGTGGGGGAAACCTCACC ((((.((....)).)))) | -39.5 kcal/mol | 53.5 °C
GGTGGGTCGAAAGACACC (((..(((....)))))) | -12.4 kcal/mol | 50.9 °C
GGTGGTGGAAACACTACC (((.(((....))).))) | -29.8 kcal/mol | 52.9 °C
GGTGGTGGAAACACTGCC ((..(((....)))..)) | -25.5 kcal/mol | 47.2 °C

Sequence | folding enthalpy [1] | Tm [2]
GGTGGTGGAAACGCTACC (((.(.(....).).))) | -28.1 kcal/mol | 40.4 °C
GGTGTCACGAAAGTGACC (((..(((....)))))) | -10.2 kcal/mol | 50 °C
GGTGTCGAAAGACAAACC ((((((....)))..))) | -16.6 kcal/mol | 44.4 °C
GGTGTCGAAAGACACACC ((((((....)))..))) | -9.34 kcal/mol | 52.5 °C
GGTGTCGAAAGACGAACC ((((((....)))..))) | -18.8 kcal/mol | 40.9 °C
GGTGTCGGAAACAACACC (((((.(....).))))) | -36.1 kcal/mol | 45.2 °C
GGTGTCGGAAACGGTACC (((..((....))..))) | -28.6 kcal/mol | 40.9 °C
GGTGTGGAAACACACC ((((((....)))))) | -30.2 kcal/mol | 66.6 °C
GGTGTGGGAAACTACGCC ((.((.(....).)).)) | -29.6 kcal/mol | 43.4 °C
GGTGTTGGAAACAACATC (.(((((....))))).) | -24.3 kcal/mol | 48.2 °C
GGTTAACGAAAGTTGACC (((.(((....))).))) | -27.6 kcal/mol | 53.2 °C
GGTTAAGGAAACCTAACC (((((.(....).))))) | -25 kcal/mol | 35.2 °C
GGTTAAGGAAACTTAGCC ((.((((....)))).)) | -28 kcal/mol | 38.5 °C
GGTTACGAAAGTAAGACC ((((((....)))..))) | -15 kcal/mol | 34.5 °C
GGTTACGAAAGTACAACC ((((((....)))..))) | -19.1 kcal/mol | 36.1 °C
GGTTACGAAAGTACACC ((((((....))).))) | -22.7 kcal/mol | 42.2 °C
GGTTACGGAAACGTGACC (((.(((....))).))) | -36.4 kcal/mol | 53.4 °C
GGTTACGGAAACGTGATC (.(.(((....))).).) | -16.3 kcal/mol | 30.4 °C
GGTTACTCGAAAGAGACC (((..(((....)))))) | -11.8 kcal/mol | 25 °C
GGTTAGCGAAAGCTCACC (((.(((....))).))) | -26.6 kcal/mol | 49.1 °C
GGTTAGGGAAACCTAATC (.(((((....))))).) | -27.7 kcal/mol | 37.9 °C
GGTTAGGGAAACTTGACC (((.(.(....).).))) | -18.9 kcal/mol | 28 °C
